In ChEMBL document CHEMBL1142504, “Influence of 6- or 8-substitution on the antiviral activity of 3-arylalkylthiomethylimidazo[1,2-a]pyridine against human cytomegalovirus (CMV) and varicella-zoster virus (VZV): part II” (Bioorg Med Chem, 2008):
≈ marks a conversion by molar mass, not a printed value.

What was measured:
Human alphaherpesvirus 3 [1] = assay: Antiviral activity against thymidine kinase deficient Varicella-Zoster virus 07/1 in HEL cells assessed as inhibition of viral cytopathicity; assay type: functional, organism-based; conditions: Human alphaherpesvirus 3, HEL
Method in brief: (§1)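 VZV input was 20 PFU per HEL cell culture. Cultures were incubated with test compound for 5 days at 37 °C under 5% CO2, then fixed and stained. Viral plaque formation was counted against the untreated control to give the EC50.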

Human betaherpesvirus 5 [2] = assay: Antiviral activity against human cytomegalovirus AD169 in HEL cells assessed as inhibition of viral cytopathicity; assay type: functional, organism-based; conditions: Human betaherpesvirus 5, AD169, HEL
Method in brief: (§2)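 Confluent HEL cell cultures were inoculated with 100 PFU of HCMV. After 2 h adsorption, residual virus was removed and cells were incubated with varying concentrations of test compound. Viral cytopathicity was scored when it reached completion in the untreated virus-infected controls, and the EC50 was taken from this read-out.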

Human betaherpesvirus 5 [3] = assay: Antiviral activity against human cytomegalovirus Davis in HEL cells assessed as inhibition of viral cytopathicity; assay type: functional, organism-based; conditions: Human betaherpesvirus 5, Davis; method in brief: as §2
[4] = Cytotoxicity against HEL cells assessed as morphological alteration after 3 days; assay type: cell-based; conditions: human
Method in brief: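 HEL cell cultures were examined by microscope. Cytotoxicity was recorded as the minimum cytotoxic concentration (MCC), meaning the lowest compound concentration that caused a detectable alteration of cell morphology.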

[5] = Cytotoxicity against HEL cells assessed as reduction of growth after 3 days; assay type: cell-based; conditions: human
Method in brief: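 HEL cell suspensions were added to wells holding varying concentrations of test compound. Plates were incubated 3 days at 37 °C in a humidified CO2 incubator, and viable cells were counted with a Coulter Counter. CC50 is the concentration that reduced viable cell number by 50%.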

Human alphaherpesvirus 3 [6] = assay: Antiviral activity against thymidine kinase expressing Varicella-Zoster virus Oka in HEL cells assessed as inhibition of viral cytopathicity; assay type: functional, organism-based; conditions: Human alphaherpesvirus 3, Oka; method in brief: as §1

EC50 (Human alphaherpesvirus 3 [1]) [µg/mL] | EC50 (Human betaherpesvirus 5 [2]) [µg/mL] | EC50 (Human betaherpesvirus 5 [3]) [µg/mL] | EC50 (Human alphaherpesvirus 3 [6]) [µg/mL] | SMILES | MCC at 72 h [4] [µg/mL] | CC50 at 72 h [5] [µg/mL]
36.6 (≈ 99.6 µM) | > 4 | 8.2 (≈ 22.3 µM) | 53.6 (≈ 146 µM) | Cc1cc(N2CCOCC2)c2ncc(CSCCc3ccccc3)n2c1 | > 100 | 49 (≈ 133 µM)
> 20 | > 20 | > 20 | > 100 | Cc1cc(N2CCCC2=O)cn2c(CSCCc3ccccc3)cnc12 | > 100 | 89 (≈ 244 µM)
> 4 | 8.9 (≈ 29 µM) | 8.9 (≈ 29 µM) | > 4 | Cc1cc(C#N)cn2c(CSCCc3ccccc3)cnc12 | 20 | 14 (≈ 45.5 µM)
> 0.8 | > 0.8 | 0.27 (≈ 0.775 µM) | 2.4 (≈ 6.89 µM) | Cc1cc(-c2ccoc2)cn2c(CSCCc3ccccc3)cnc12 | > 4 | 12 (≈ 34.4 µM)
 | > 4 | 2.9 (≈ 7.54 µM) |  | C=Cc1ccc(-c2cc(C)c3ncc(CSCCc4ccccc4)n3c2)cc1 | 20 | 14 (≈ 36.4 µM)
> 20 | > 20 | 20 (≈ 56.9 µM) | 35.7 (≈ 102 µM) | Cc1cc(N2CCCC2)c2ncc(CSCCc3ccccc3)n2c1 | > 100 | > 100
> 0.8 | > 0.8 | > 0.8 | > 4 | Cc1cc(-c2ccco2)cn2c(CSCCc3ccccc3)cnc12 | > 4 | 40 (≈ 115 µM)
> 4 | > 4 | > 4 | > 4 | Cc1cc(Sc2ccc(Cl)cc2)cn2c(CSCCc3ccccc3)cnc12 | 20 | 14 (≈ 32.9 µM)
> 4 | 4 (≈ 11.4 µM) | 2 (≈ 5.69 µM) | > 4 | Cc1cc(N2CCCC2)cn2c(CSCCc3ccccc3)cnc12 | 20 | 12 (≈ 34.1 µM)
> 4 | 2 (≈ 5.02 µM) | 1.4 (≈ 3.51 µM) | > 4 | Cc1cc(-n2ccc3cccnc32)cn2c(CSCCc3ccccc3)cnc12 | 20 | 16 (≈ 40.1 µM)
> 0.8 | > 0.8 | 0.8 (≈ 1.97 µM) | > 0.8 | Cc1cc(Sc2ccc(O)cc2)cn2c(CSCCc3ccccc3)cnc12 | 4 | 100 (≈ 246 µM)
7.9 (≈ 22.7 µM) | 2.5 (≈ 7.17 µM) | 2.7 (≈ 7.75 µM) | 6.6 (≈ 18.9 µM) | Cc1cc(-c2ccco2)c2ncc(CSCCc3ccccc3)n2c1 | 100 | 41 (≈ 118 µM)
> 4 | 10 (≈ 29.6 µM) | 5.2 (≈ 15.4 µM) | 17.7 (≈ 52.4 µM) | Cc1cc(N2CCCC2)c2ncc(CSCc3ccccc3)n2c1 | ≥ 20 | 52 (≈ 154 µM)
> 4 | 3.1 (≈ 8.9 µM) | 2.3 (≈ 6.6 µM) | > 4 | Cc1cc(-n2ccnc2)c2ncc(CSCCc3ccccc3)n2c1 | 20 | 10 (≈ 28.7 µM)
> 0.8 | > 0.8 | 1.3 (≈ 3.74 µM) | > 4 | Cc1cc(-n2cccc2)cn2c(CSCCc3ccccc3)cnc12 | ≥ 4 | 11 (≈ 31.7 µM)
> 20 | 20 (≈ 50.3 µM) | 10.5 (≈ 26.4 µM) | > 20 | Cc1cc(-n2ccc3ccccc32)c2ncc(CSCCc3ccccc3)n2c1 | 100 | > 100
> 0.8 | > 0.8 | 0.8 (≈ 2.28 µM) | > 0.8 | Cc1cc(-c2ccsc2)cn2c(CSCc3ccccc3)cnc12 | 4 | 9.4 (≈ 26.8 µM)
2.1 (≈ 6.3 µM) | 1.6 (≈ 4.8 µM) | 1.3 (≈ 3.9 µM) | > 4 | Cc1cc(-n2cccc2)cn2c(CSCc3ccccc3)cnc12 | 20 | 17 (≈ 51 µM)
 | > 20 | > 4 |  | Cc1cc(-c2ccc3[nH]ccc3c2)cn2c(CSCCc3ccccc3)cnc12 | ≥ 20 | 26 (≈ 65.4 µM)

EC50 (Human alphaherpesvirus 3 [1]) [µg/mL] | EC50 (Human betaherpesvirus 5 [2]) [µg/mL] | EC50 (Human betaherpesvirus 5 [3]) [µg/mL] | EC50 (Human alphaherpesvirus 3 [6]) [µg/mL] | SMILES | MCC at 72 h [4] [µg/mL] | CC50 at 72 h [5] [µg/mL]
 | > 100 | 30 (≈ 81 µM) |  | C=Cc1ccc(-c2cc(C)c3ncc(CSCc4ccccc4)n3c2)cc1 | ≥ 100 | 59 (≈ 159 µM)
> 4 | > 4 | > 4 | > 4 | Cc1cc(N2CCCC2=O)c2ncc(CSCCc3ccccc3)n2c1 | 20 | 25 (≈ 68.4 µM)
14 (≈ 35.1 µM) | 4 (≈ 10 µM) | 1.8 (≈ 4.52 µM) | 6.6 (≈ 16.6 µM) | Cc1cc(-n2ccc3cccnc32)c2ncc(CSCCc3ccccc3)n2c1 | 100 | > 100
> 20 | > 20 | > 20 | > 20 | Cc1cc(N2CCOCC2)cn2c(CSCCc3ccccc3)cnc12 | 100 | 45 (≈ 122 µM)
2.9 (≈ 7.13 µM) | > 0.8 | 0.8 (≈ 1.97 µM) | 58 (≈ 143 µM) | Cc1cc(Sc2ccc(O)cc2)c2ncc(CSCCc3ccccc3)n2c1 | > 100 | 79 (≈ 194 µM)
> 20 | 1.8 (≈ 5.18 µM) | 1.8 (≈ 5.18 µM) | > 20 | Cc1cc(-n2cccc2)c2ncc(CSCCc3ccccc3)n2c1 | 100 | 26 (≈ 74.8 µM)
1.8 (≈ 5.4 µM) | 6.3 (≈ 18.9 µM) | 2.9 (≈ 8.7 µM) | 2.2 (≈ 6.6 µM) | Cc1cc(-n2cccc2)c2ncc(CSCc3ccccc3)n2c1 | 100 | 15 (≈ 45 µM)
2.2 (≈ 5.42 µM) | 1.8 (≈ 4.44 µM) | 1.8 (≈ 4.44 µM) | > 4 | Cc1cc(Sc2ccc(N)cc2)cn2c(CSCCc3ccccc3)cnc12 | 20 | 23 (≈ 56.7 µM)
> 4 | 2.2 (≈ 7.16 µM) | 2 (≈ 6.51 µM) | 16.4 (≈ 53.3 µM) | Cc1cc(C#N)c2ncc(CSCCc3ccccc3)n2c1 | ≥ 20 | > 100
13 (≈ 57.7 µM) |  |  | 0.24 (≈ 1.07 µM) | Nc1nc2c(ncn2COCCO)c(=O)[nH]1 [ACYCLOVIR] | > 400 | 137 (≈ 608 µM)
 | 12.6 (≈ 32.6 µM) | 6 (≈ 15.5 µM) |  | Cc1cc(-c2ccc(C=O)cc2)cn2c(CSCCc3ccccc3)cnc12 | 100 | 9.4 (≈ 24.3 µM)
 |  |  |  | Nc1ccn(C[C@@H](CO)OCP(=O)(O)O)c(=O)n1 [CIDOFOVIR] | ≥ 100 | 
> 4 | > 4 | 1.8 (≈ 4.53 µM) | > 20 | Cc1cc(-n2ccc3ccccc32)cn2c(CSCCc3ccccc3)cnc12 | > 20 | 18 (≈ 45.3 µM)
6.5 (≈ 18.5 µM) | 4 (≈ 11.4 µM) | 2.1 (≈ 5.99 µM) | 7.3 (≈ 20.8 µM) | Cc1cc(-c2ccsc2)c2ncc(CSCc3ccccc3)n2c1 | 100 | 100 (≈ 285 µM)
11.4 (≈ 32.7 µM) | 8.9 (≈ 25.5 µM) | 6.8 (≈ 19.5 µM) | 10.7 (≈ 30.7 µM) | Cc1cc(-n2ccnc2)cn2c(CSCCc3ccccc3)cnc12 | 100 | 23 (≈ 66 µM)
> 0.8 | > 0.8 | > 0.8 | > 0.8 | Cc1cc(Sc2ccc(Cl)cc2)c2ncc(CSCCc3ccccc3)n2c1 | 4 | 100 (≈ 235 µM)
> 20 | 1.8 (≈ 5.17 µM) | 1.3 (≈ 3.73 µM) | 20 (≈ 57.4 µM) | Cc1cc(-c2ccoc2)c2ncc(CSCCc3ccccc3)n2c1 | 100 | 64 (≈ 184 µM)
> 4 | > 20 | > 4 | > 4 | Cc1cc(N2CCN(C)CC2)cn2c(CSCCc3ccccc3)cnc12 | 20 | 32 (≈ 84.1 µM)

SMILES | EC50 (Human alphaherpesvirus 3 [1]) [µg/mL] | EC50 (Human betaherpesvirus 5 [2]) [µg/mL] | EC50 (Human betaherpesvirus 5 [3]) [µg/mL] | EC50 (Human alphaherpesvirus 3 [6]) [µg/mL] | MCC at 72 h [4] [µg/mL] | CC50 at 72 h [5] [µg/mL]
O=c1[nH]c(=O)n([C@H]2C[C@H](O)[C@@H](CO)O2)cc1/C=C/Br [BRIVUDINE] | > 50 |  |  | 0.0037 (≈ 0.0111 µM) | 400 | 122 (≈ 366 µM)
